Reference: ChEMBL document CHEMBL1157270, “Physalins from Witheringia solanacea as modulators of the NF-kappaB cascade” (J Nat Prod, 2006)
Active and inactive are the calls of the source.

Key:
[1] = system: HeLa; experiment: Cytotoxicity against human HeLa cells at 100 uM; assay type: functional, cell-based
[2] = system: Jurkat; experiment: Induction of apoptosis in human Jurkat T cells assessed as sub-G0/G1 fraction at 20 uM after 6 hrs by flow cytometry; assay type: functional
Method in brief: (§1)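 Jurkat cells (10^6) grown in RPMI 1640 with 10% heat-inactivated FBS, 2 mM glutamine, penicillin and streptomycin, then treated 6 or 24 h. Cells fixed in 70% ethanol for 24 h at 4 °C, washed in PBS with 4% glucose, treated with RNase A (50 U/mL) and stained with PI (20 µg/mL) for 1 h at room temperature. Subdiploid (sub-G0/G1) percentage measured by flow cytometry.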

[3] = system: HeLa; experiment: Cytotoxicity against human HeLa cells at 100 ug/mL
[4] = system: Jurkat; experiment: Induction of apoptosis in human Jurkat T cells assessed as sub-G0/G1 fraction at 10 uM after 6 hrs by flow cytometry; assay type: functional; method in brief: as §1
[5] = system: Jurkat; experiment: Induction of apoptosis in human Jurkat T cells assessed as sub-G0/G1 fraction at 1 uM after 24 hrs by flow cytometry; assay type: functional; method in brief: as §1
[6] = system: Jurkat; experiment: Induction of apoptosis in human Jurkat T cells assessed as sub-G0/G1 fraction at 20 uM after 24 hrs by flow cytometry; assay type: functional; method in brief: as §1
[7] = system: HeLa; experiment: Inhibition of PMA-induced NF-kappaB activation in human HeLa cells at 16 uM after 7 hrs by IL6/luciferase reporter gene assay; assay type: cell-based
Method in brief: (§2)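 HeLa cells stably transfected with an IL-6 promoter–luciferase reporter, stimulated with PMA (50 ng/mL final) for 7 h in the presence of compound. Luminescence given as % of RLU of the PMA-stimulated control, mean of three experiments. Active if ≥30% of positive control. Unstimulated cells served as negative control.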

[8] = system: HeLa; experiment: Cytotoxicity against human HeLa cells after 7 hrs; assay type: functional, cell-based
Method in brief: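 HeLa cells stably carrying an IL-6 promoter–luciferase reporter, exposed to compound with PMA (50 ng/mL final) for 7 h. Toxicity judged visually at 40× magnification from changes in cell morphology.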

[9] = system: HeLa; experiment: Cytotoxicity against human HeLa cells after 72 hrs by MTT assay; assay type: functional, cell-based
Method in brief: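 HeLa cells exposed to compound for 72 h, then incubated 2 h at 37 °C with 0.5 mg/mL MTT. Formazan dissolved in 90% 2-propanol with DMSO. IC50 read from the concentration–response.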

[10] = system: Jurkat; experiment: Induction of apoptosis in human Jurkat T cells assessed as sub-G0/G1 fraction at 1 uM after 6 hrs by flow cytometry; assay type: functional; method in brief: as §1
[11] = system: Jurkat; experiment: Induction of apoptosis in human Jurkat T cells assessed as sub-G0/G1 fraction at 10 uM after 24 hrs by flow cytometry; assay type: functional; method in brief: as §1
[12] = system: HeLa; experiment: Inhibition of PMA-induced NF-kappaB activation in human HeLa cells at 8 uM after 7 hrs by IL6/luciferase reporter gene assay; assay type: cell-based; method in brief: as §2
[13] = system: Jurkat; experiment: Inhibition of TNF-alpha-induced NF-kappaB activation in human Jurkat 5.1 cells preincubated for 30 mins measured after 6 hrs by HIV1-LTR luciferase assay; assay type: cell-based
Method in brief: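 5.1 cells preincubated with compound (5, 10, 20 µM) for 30 min, then stimulated with TNF (2 ng/mL) for 6 h. Lysis in Tris phosphate pH 7.8 buffer with Triton X-100. Luciferase read after subtracting lysis-buffer background and normalised to Bradford protein (RLU/µg). Result expressed as fold induction, mean of three experiments.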

[14] = species: Homo sapiens; experiment: Inhibition of NF-kappaB activation in human HeLa-Tet-On cells assessed as inhibition of doxycyclin-induced HIV1-LTR transactivation at 5 uM after 6 hrs by luciferase reporter gene assay; assay type: cell-based
Method in brief: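 HeLa-Tet-On-Luc cells seeded at 5 × 10^5 cells/mL the day before, then stimulated with doxycycline (2 µg/mL) with or without compound for 6 h. Cells washed in PBS and lysed, and luciferase activity measured.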

[15] = system: HeLa; experiment: Inhibition of PMA-induced NF-kappaB activation in human HeLa cells at 4 uM after 7 hrs by IL6/luciferase reporter gene assay relative to untreated control; assay type: cell-based; set-up: scale not given: the % may be the effect or the level left; method in brief: as §2
[16] = system: HeLa; experiment: Inhibition of PMA-induced NF-kappaB activation in human HeLa cells at 2 uM after 7 hrs by IL6/luciferase reporter gene assay relative to untreated control; assay type: cell-based; set-up: scale not given: the % may be the effect or the level left; method in brief: as §2

Compound | Activity [1] | Activity [2] | Activity [3] | Activity [4] | Activity [5] | Activity [6] | Activity [7] | Activity [8] | IC50 [9] | Activity [10] | Activity [11] | Activity [12] | Activity [13] | Activity [14] | Activity [15] | Activity [16]
C[C@@]12C[C@H]3OC(=O)[C@@H]1CO[C@@]14O[C@]5([C@H]2C1=O)[C@@](O)(CC[C@H]1[C@H]4C[C@@H](O)[C@@]2(O)CC=CC(=O)[C@]12C)C(=O)O[C@@]35C | Not toxic |  |  |  |  |  |  |  |  |  |  |  |  |  |  | 
C[C@]12C(=O)C=CCC1=CC[C@@H]1[C@@H]2CC[C@]2(O)C(=O)O[C@@]3(C)[C@H]4C[C@]5(C)[C@@H](CO[C@@]16O[C@@]32[C@H]5C6=O)C(=O)O4 [PHYSALIN B] |  | 2.08% | Toxic | 2.08% | 6.27% | 50% | Active | Not toxic | 2 µM | 1.83% | 49.7% | Active |  |  |  | 
C[C@@]12C[C@H]3OC(=O)[C@@H]1CO[C@]14O[C@]5([C@H]2C1=O)[C@@](O)(CC[C@H]1[C@H]4C[C@H]2O[C@]24CC=CC(=O)[C@]14C)C(=O)O[C@@]35C [PHYSALIN F] | Toxic | 1.64% |  | 2.07% | 50.2% | 64.6% | Active | Not toxic | 2 µM | 2.71% | 58.2% | Active | Dose-dependent effect | inactive | 7% | 20%
